Experimental data as given in ChEMBL document CHEMBL1154686, “Pyrazoline bearing benzimidazoles: search for anticancer agent” (2010).

What was measured:
Assay type in all cases: functional
LOX IMVI = test: Growth inhibition of human LOXIMVI cells after 48 hrs by SRB assay
Procedure, shortened: (§1)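 NCI-60 panel protocol with adherent lines. Cells were seeded at 5,000–40,000 cells/well, depending on doubling time, and pre-incubated 24 h at 37 °C, 5% CO₂. Time-zero plates were TCA-fixed at drug addition. Drugs were dissolved in DMSO and exposed for 48 h. Cells were fixed with cold TCA (final 10%) for 60 min at 4 °C, stained with 0.4% SRB in 1% acetic acid for 10 min, solubilized with 10 mM trizma base, and read at A515.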

RPMI-8226 = test: Growth inhibition of human RPMI8226 cells after 48 hrs by SRB assay; conditions: RPMI-8226, 48 h
Procedure, shortened: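 Suspension leukemia lines were run in the NCI-60 SRB format. Cells were plated at 5,000–40,000 cells/well and pre-incubated 24 h at 37 °C, 5% CO₂, with time-zero plates fixed at drug addition. Drug exposure in DMSO-derived dilutions lasted 48 h. Settled cells were fixed with 80% TCA (final 16%), stained with 0.4% SRB, solubilized in 10 mM trizma base, and read at 515 nm. Percent growth was taken relative to the time-zero and control readings.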

MDA-MB-468 = test: Growth inhibition of human MDA-MB-468 cells after 48 hrs by SRB assay; conditions: MDA-MB-468, 48 h; procedure, shortened: as §1
U-251 = test: Growth inhibition of human U251 cells after 48 hrs by SRB assay; conditions: U-251, 48 h
Procedure, shortened: (§2)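 NCI 60-cell panel, five-dose format: cells plated at 5,000–40,000/well by doubling time, preincubated 24 h at 37 °C, 5% CO2; time-zero plates TCA-fixed. Compound dissolved in DMSO, five concentrations (0.01, 0.1, 1, 10, 100 µM) plus control, 48 h. Cells fixed with cold TCA, stained with 0.4% SRB in 1% acetic acid, bound dye solubilized in 10 mM trizma base, absorbance at 515 nm. GI50 taken from [(Ti–Tz)/(C–Tz)]×100 = 50.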

MDA-MB-231 = test: Growth inhibition of human MDA-MB-231 cells after 48 hrs by SRB assay; conditions: MDA-MB-231, 48 h; procedure, shortened: as §1
DU-145 = test: Growth inhibition of human DU145 cells after 48 hrs by SRB assay; conditions: DU-145, 48 h; procedure, shortened: as §1
NCI-H226 = test: Growth inhibition of human NCI-H226 cells after 48 hrs by SRB assay; conditions: NCI-H226, 48 h; procedure, shortened: as §1
HCT-15 = test: Growth inhibition of human HCT15 cells after 48 hrs by SRB assay; conditions: HCT-15, 48 h; procedure, shortened: as §1
OVCAR-5 = test: Growth inhibition of human OVCAR5 cells after 48 hrs by SRB assay; conditions: OVCAR-5, 48 h; procedure, shortened: as §1
HT-29 = test: Growth inhibition of human HT-29 cells after 48 hrs by SRB assay; conditions: HT-29, 48 h; procedure, shortened: as §1
A549 = test: Growth inhibition of human A549 cells after 48 hrs by SRB assay; conditions: A549, 48 h; procedure, shortened: as §1
UO-31 = test: Growth inhibition of human UO31 cells after 48 hrs by SRB assay; conditions: UO-31, 48 h; procedure, shortened: as §2
SN12C = test: Growth inhibition of human SN12C cells after 48 hrs by SRB assay; procedure, shortened: as §1
TK-10 = test: Growth inhibition of human TK10 cells after 48 hrs by SRB assay; conditions: TK-10, 48 h; procedure, shortened: as §2
HCT-116 = test: Growth inhibition of human HCT116 cells after 48 hrs by SRB assay; conditions: HCT-116, 48 h; procedure, shortened: as §1
SK-MEL-28 = test: Growth inhibition of human SK-MEL-28 cells after 48 hrs by SRB assay; conditions: SK-MEL-28, 48 h; procedure, shortened: as §1
SF-539 = test: Growth inhibition of human SF539 cells after 48 hrs by SRB assay; conditions: SF-539, 48 h; procedure, shortened: as §1
A498 = test: Growth inhibition of human A498 cells after 48 hrs by SRB assay; conditions: A498, 48 h; procedure, shortened: as §1
UACC-62 = test: Growth inhibition of human UACC62 cells after 48 hrs by SRB assay; conditions: UACC-62, 48 h; procedure, shortened: as §2
HL-60(TB) = test: Growth inhibition of human HL-60(TB) cells after 48 hrs by SRB assay; conditions: HL-60, 48 h
Procedure, shortened: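 NCI-60 protocol: cells seeded at 5,000–40,000/well by doubling time and preincubated 24 h at 37 °C, 5% CO2. Drug, dissolved in DMSO, was added at one dose (10^-5 M) or five 10-fold dilutions, then incubated 48 h. Suspension cells were fixed with 80% TCA (final 16%) and stained with 0.4% SRB, read at 515 nm. GI50 was derived from percentage growth versus time-zero and control.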

NCI-H522 = test: Growth inhibition of human NCI-H522 cells after 48 hrs by SRB assay; conditions: NCI-H522, 48 h; procedure, shortened: as §1
OVCAR-8 = test: Growth inhibition of human OVCAR8 cells after 48 hrs by SRB assay; conditions: OVCAR-8, 48 h; procedure, shortened: as §1
CAKI-1 = test: Growth inhibition of human Caki1 cells after 48 hrs by SRB assay; conditions: CAKI-1, 48 h; procedure, shortened: as §1
SNB-19 = test: Growth inhibition of human SNB19 cells after 48 hrs by SRB assay; conditions: SNB-19, 48 h; procedure, shortened: as §1
[1] = read-out: LC50 (the source's name)

COc1ccc(C2CC(c3nc4ccccc4[nH]3)=NN2c2ccccc2)cc1OC (configuration not stated)
GI50 (LOX IMVI): 5.1 µM
TGI (LOX IMVI): 21.7 µM
CC50 (LOX IMVI; [1]): 62.9 µM
GI50 (RPMI-8226): 2760 nM
TGI (RPMI-8226): 10.3 µM
CC50 (RPMI-8226; [1]): 76.6 µM
GI50 (MDA-MB-468): 5.25 µM
TGI (MDA-MB-468): 21.2 µM
CC50 (MDA-MB-468; [1]): 64.9 µM
GI50 (U-251): 7.67 µM
TGI (U-251): 80.2 µM
CC50 (U-251; [1]): > 100 µM
GI50 (MDA-MB-231): 7.19 µM
TGI (MDA-MB-231): 91.5 µM
CC50 (MDA-MB-231; [1]): > 100 µM
GI50 (DU-145): 33.1 µM
TGI (DU-145): > 100 µM
CC50 (DU-145; [1]): > 100 µM
GI50 (NCI-H226): 15.3 µM
TGI (NCI-H226): > 100 µM
CC50 (NCI-H226; [1]): > 100 µM
GI50 (HCT-15): 4.1 µM
TGI (HCT-15): 20.5 µM
CC50 (HCT-15; [1]): 70.9 µM
GI50 (OVCAR-5): 26.7 µM
TGI (OVCAR-5): > 100 µM
CC50 (OVCAR-5; [1]): > 100 µM
GI50 (HT-29): 9.91 µM
TGI (HT-29): 24.7 µM
CC50 (HT-29; [1]): 61.4 µM
GI50 (A549): 17.1 µM
TGI (A549): > 100 µM
CC50 (A549; [1]): > 100 µM
GI50 (UO-31): 2200 nM
TGI (UO-31): 39.8 µM
CC50 (UO-31; [1]): > 100 µM
GI50 (SN12C): 17.3 µM
TGI (SN12C): > 100 µM
CC50 (SN12C; [1]): > 100 µM
GI50 (TK-10): 15.7 µM
TGI (TK-10): 65.9 µM
CC50 (TK-10; [1]): > 100 µM
GI50 (HCT-116): 3.94 µM
TGI (HCT-116): 16.5 µM
CC50 (HCT-116; [1]): 49.8 µM
GI50 (SK-MEL-28): 13.1 µM
TGI (SK-MEL-28): 39 µM
CC50 (SK-MEL-28; [1]): > 100 µM
GI50 (SF-539): 15 µM
TGI (SF-539): 38.6 µM
CC50 (SF-539; [1]): 99.5 µM
GI50 (A498): 5.14 µM
TGI (A498): 58.1 µM
CC50 (A498; [1]): > 100 µM
GI50 (UACC-62): 2590 nM
TGI (UACC-62): > 100 µM
CC50 (UACC-62; [1]): > 100 µM
GI50 (HL-60(TB)): > 100 µM
TGI (HL-60(TB)): > 100 µM
CC50 (HL-60(TB); [1]): > 100 µM
GI50 (NCI-H522): 5.46 µM
TGI (NCI-H522): 34.8 µM
CC50 (NCI-H522; [1]): > 100 µM
GI50 (OVCAR-8): 19.9 µM
TGI (OVCAR-8): > 100 µM
CC50 (OVCAR-8; [1]): > 100 µM
GI50 (CAKI-1): 3.6 µM
TGI (CAKI-1): 24.7 µM
CC50 (CAKI-1; [1]): > 100 µM
GI50 (SNB-19): 26.6 µM
TGI (SNB-19): > 100 µM
CC50 (SNB-19; [1]): > 100 µM
